Reference: ChEMBL document CHEMBL4270541, “Synthesis and antimicrobial evaluation of amino sugar-based naphthoquinones and isoquinoline-5,8-diones and their halogenated compounds” (Eur J Med Chem, 2018)
≈ marks a conversion by molar mass, not a printed value. Calls of active or inactive are those of the source. The calls are words filed in the database; no cut-off is given here.

Legend:
[1] = test system: Staphylococcus simulans; experiment: Antimicrobial activity against Staphylococcus simulans INCQS 00254 ATCC 27851 assessed as zone of inhibition at 5 mg/ml after 18 to 24 hrs by disc diffusion method; assay type: functional; conditions: read-out: IZ
[2] = test system: Escherichia coli; experiment: Bactericidal activity against Escherichia coli INCQS 00033 ATCC 25922 incubated for 24 hrs followed by transfer of microbial suspension to agar plates and measured after 24 hrs post transfer by resazurin dye-based colorimetric analysis; assay type: functional; conditions: ATCC 25922 INCQS 00033, 24 h, read-out: MBC99.9
Procedure, shortened: (§1)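 For MBC, 10 µL from each clear MIC well was plated on agar and incubated 24 h at 37°C. MBC is the minimum concentration inhibiting 99.9% of growth. […] Triplicate.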

[3] = test system: Pseudomonas aeruginosa; experiment: Antimicrobial activity against Pseudomonas aeruginosa INCQS 00099 ATCC 27853 assessed as zone of inhibition at 5 mg/ml after 18 to 24 hrs by disc diffusion method; assay type: functional; conditions: read-out: IZ
[4] = test system: Staphylococcus epidermidis; experiment: Antimicrobial activity against Staphylococcus epidermidis INCQS 00016 ATCC 12228 assessed as zone of inhibition at 5 mg/ml after 18 to 24 hrs by disc diffusion method; assay type: functional; conditions: ATCC 12228 INCQS 00016, read-out: IZ
[5] = test system: Pseudomonas aeruginosa; experiment: Antimicrobial activity against Pseudomonas aeruginosa INCQS 00099 ATCC 27853 after 24 hrs by microdilution assay; assay type: functional; conditions: INCQS 00099 ATCC 27853, 24 h
[6] = test system: Escherichia coli; experiment: Antimicrobial activity against Escherichia coli INCQS 00033 ATCC 25922 assessed as zone of inhibition at 5 mg/ml after 18 to 24 hrs by disc diffusion method; assay type: functional; conditions: ATCC 25922 INCQS 00033, read-out: IZ
[7] = test system: Staphylococcus aureus; experiment: Bactericidal activity against methicillin-resistant Staphylococcus aureus BMB9393 incubated for 24 hrs followed by transfer of microbial suspension to agar plates and measured after 24 hrs post transfer by resazurin dye-based colorimetric analysis; assay type: functional; conditions: BMB9393, 24 h, read-out: MBC99.9
Procedure, shortened: (§2)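 From MIC wells with no visible growth, 10 µL is transferred to agar plates and incubated 24 h at 37°C. MBC is the minimum concentration inhibiting 99.9% of growth. […] Triplicate.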

[8] = test system: Staphylococcus aureus; experiment: Antimicrobial activity against methicillin-resistant Staphylococcus aureus BMB9393 after 24 hrs by microdilution assay; assay type: functional; conditions: BMB9393, 24 h
[9] = test system: Escherichia coli; experiment: Ratio of MBC99.9 to MIC for Escherichia coli INCQS 00033 ATCC 25922; assay type: functional, ATCC 25922 INCQS 00033
Procedure, shortened: (§3)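 MBC/MIC ratio from the 24 h, 37°C microdilution MIC and the agar-plating MBC (99.9% growth inhibition). A ratio ≤2 was classed as bactericidal and ≥4 as bacteriostatic.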

[10] = test system: Staphylococcus epidermidis; experiment: Antimicrobial activity against Staphylococcus epidermidis INCQS 00016 ATCC 12228 after 24 hrs by microdilution assay; assay type: functional; conditions: ATCC 12228 INCQS 00016, 24 h
[11] = test system: Pseudomonas aeruginosa; experiment: Bactericidal activity against Pseudomonas aeruginosa INCQS 00099 ATCC 27853 incubated for 24 hrs followed by transfer of microbial suspension to agar plates and measured after 24 hrs post transfer by resazurin dye-based colorimetric analysis; assay type: functional; conditions: INCQS 00099 ATCC 27853, 24 h, read-out: MBC99.9; procedure, shortened: as §1
[12] = test system: Staphylococcus simulans; experiment: Ratio of MBC99.9 to MIC for Staphylococcus simulans INCQS 00254 ATCC 27851; assay type: functional; procedure, shortened: as §3
[13] = test system: Staphylococcus aureus; experiment: Antimicrobial activity against Staphylococcus aureus INCQS 00015 ATCC 25923 after 24 hrs by microdilution assay; assay type: functional; conditions: INCQS 00015 ATCC 25923, 24 h
[14] = test system: Staphylococcus aureus; experiment: Antimicrobial activity against methicillin-resistant Staphylococcus aureus BMB9393 assessed as zone of inhibition at 5 mg/ml after 18 to 24 hrs by disc diffusion method; assay type: functional; conditions: read-out: IZ
[15] = test system: Klebsiella pneumoniae; experiment: Antimicrobial activity against Klebsiella pneumoniae INCQS 00083 ATCC 4352 assessed as zone of inhibition at 5 mg/ml after 18 to 24 hrs by disc diffusion method; assay type: functional; conditions: read-out: IZ
[16] = test system: Staphylococcus simulans; experiment: Antimicrobial activity against Staphylococcus simulans INCQS 00254 ATCC 27851 after 24 hrs by microdilution assay; assay type: functional; conditions: INCQS 00254 ATCC 27851, 24 h
[17] = test system: Staphylococcus aureus; experiment: Bactericidal activity against Staphylococcus aureus INCQS 00015 ATCC 25923 incubated for 24 hrs followed by transfer of microbial suspension to agar plates and measured after 24 hrs post transfer by resazurin dye-based colorimetric analysis; assay type: functional; conditions: INCQS 00015 ATCC 25923, 24 h, read-out: MBC99.9; procedure, shortened: as §2
[18] = test system: Proteus mirabilis; experiment: Antimicrobial activity against Proteus mirabilis INCQS 00095 ATCC 15290 assessed as zone of inhibition at 5 mg/ml after 18 to 24 hrs by disc diffusion method; assay type: functional; conditions: read-out: IZ
[19] = test system: Staphylococcus epidermidis; experiment: Ratio of MBC99.9 to MIC for Staphylococcus epidermidis INCQS 00016 ATCC 12228; assay type: functional, ATCC 12228 INCQS 00016; procedure, shortened: as §3
[20] = test system: Staphylococcus simulans; experiment: Bactericidal activity against Staphylococcus simulans INCQS 00254 ATCC 27851 incubated for 24 hrs followed by transfer of microbial suspension to agar plates and measured after 24 hrs post transfer by resazurin dye-based colorimetric analysis; assay type: functional; conditions: INCQS 00254 ATCC 27851, 24 h, read-out: MBC99.9; procedure, shortened: as §1
[21] = test system: Pseudomonas aeruginosa; experiment: Ratio of MBC99.9 to MIC for Pseudomonas aeruginosa INCQS 00099 ATCC 27853; assay type: functional; procedure, shortened: as §3
[22] = test system: Staphylococcus epidermidis; experiment: Bactericidal activity against Staphylococcus epidermidis INCQS 00016 ATCC 12228 incubated for 24 hrs followed by transfer of microbial suspension to agar plates and measured after 24 hrs post transfer by resazurin dye-based colorimetric analysis; assay type: functional; conditions: ATCC 12228 INCQS 00016, 24 h, read-out: MBC99.9; procedure, shortened: as §1
[23] = Hemolytic activity against human erythrocytes assessed as hemolysis at 200 ug/ml after 3 hrs by spectrophotometric analysis relative to control; assay type: ADME, cell-based, Erythrocyte; conditions: read-out: Activity
Procedure, shortened: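 Erythrocytes collected in citrate tubes, washed three times with PBS pH 7.4 by centrifugation and resuspended in PBS. Incubated with compounds at 200 µg/mL for 3 h at 37°C. Released hemoglobin was read in the supernatant at 545 nm against 1% Triton X-100 (complete lysis) and 1% DMSO (negative control). Below 10% hemolysis was taken as hemocompatible. Three independent experiments.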

[24] = test system: Staphylococcus aureus; experiment: Ratio of MBC99.9 to MIC for Staphylococcus aureus INCQS 00015 ATCC 25923; assay type: functional; procedure, shortened: as §3
[25] = test system: Enterococcus faecalis; experiment: Antimicrobial activity against Enterococcus faecalis INCQS 00234 ATCC 29212 assessed as zone of inhibition at 5 mg/ml after 18 to 24 hrs by disc diffusion method; assay type: functional; conditions: ATCC 29212 INCQS 00234, read-out: IZ
[26] = test system: Staphylococcus aureus; experiment: Antimicrobial activity against Staphylococcus aureus INCQS 00015 ATCC 25923 assessed as zone of inhibition at 5 mg/ml after 18 to 24 hrs by disc diffusion method; assay type: functional; conditions: read-out: IZ
[27] = test system: Escherichia coli; experiment: Antimicrobial activity against Escherichia coli INCQS 00033 ATCC 25922 after 24 hrs by microdilution assay; assay type: functional; conditions: ATCC 25922 INCQS 00033, 24 h
[28] = test system: Escherichia coli; experiment: Bactericidal activity against Escherichia coli; assay type: functional
[29] = test system: Escherichia coli; experiment: Antimicrobial activity against Escherichia coli; assay type: functional
[30] = test system: Staphylococcus aureus; experiment: Ratio of MBC99.9 to MIC for methicillin-resistant Staphylococcus aureus BMB9393; assay type: functional
Procedure, shortened: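 MBC (99.9% kill on agar subculture of clear MIC wells, 24 h, 37°C) divided by broth microdilution MIC (24 h, 37°C). Ratio ≤2 taken as bactericidal and ≥4 as bacteriostatic.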

[31] = test system: Staphylococcus epidermidis; experiment: Antimicrobial activity against Staphylococcus epidermidis INCQS 00016 ATCC 12228 at 256 ug/ml after 24 hrs by microdilution assay; assay type: functional, organism-based; conditions: ATCC 12228 INCQS 00016
[32] = test system: Staphylococcus epidermidis; experiment: Bactericidal activity against Staphylococcus epidermidis INCQS 00016 ATCC 12228 at 256 ug/ml incubated for 24 hrs followed by transfer of microbial suspension to agar plates and measured after 24 hrs post transfer by resazurin dye-based colorimetric analysis; assay type: functional, organism-based; conditions: ATCC 12228 INCQS 00016; procedure, shortened: as §1

Structure (SMILES)	zone of inhibition at 5000 µg/mL [1] [mm]	MBC [2] [µg/mL]	zone of inhibition at 5000 µg/mL [3] [mm]	zone of inhibition at 5000 µg/mL [4] [mm]	MIC [5] [µg/mL]	zone of inhibition at 5000 µg/mL [6] [mm]	MBC [7] [µg/mL]	MIC [8] [µg/mL]	Ratio [9]	MBC [11] [µg/mL]	Ratio [12]	MIC [13] [µg/mL]	zone of inhibition at 5000 µg/mL [14] [mm]	zone of inhibition at 5000 µg/mL [15] [mm]	MIC [16] [µg/mL]	MBC [17] [µg/mL]	zone of inhibition at 5000 µg/mL [18] [mm]	MBC [20] [µg/mL]	Ratio [21]	hemolysis at 3 h, 200 ug/ml [23] [%]	other results
NC1=CC(=O)c2ccccc2C1=O	18	32 (≈ 185 µM)	12	17	64 (≈ 370 µM)	20	64 (≈ 370 µM)	64 (≈ 370 µM)	1	64 (≈ 370 µM)	1	64 (≈ 370 µM)	17	0	64 (≈ 370 µM)	64 (≈ 370 µM)	0	64 (≈ 370 µM)	1	10.1 to 14.4	MIC [10]: 128 µg/mL (≈ 739 µM); Ratio [19]: 1; MBC [22]: 128 µg/mL (≈ 739 µM); Ratio [24]: 1; zone of inhibition at 5000 µg/mL [25]: 0 mm; zone of inhibition at 5000 µg/mL [26]: 15 mm; MIC [27]: 32 µg/mL (≈ 185 µM)
COC(=O)c1c(C)nc(C)c2c1C(=O)C(Br)=C(Nc1ccc(OC)cc1)C2=O	–	–	–	–	–	–	–	–	–	–	–	–	–	–	–	–	–	–	–	–	MBC [28]: 2 to 4 µg/mL (≈ 4.49 to 8.98 µM); MIC [29]: 2 to 4 µg/mL (≈ 4.49 to 8.98 µM)
NC1=C(Br)C(=O)c2ccccc2C1=O	17	64 (≈ 254 µM)	14	12	32 (≈ 127 µM)	8	64 (≈ 254 µM)	64 (≈ 254 µM)	1	32 (≈ 127 µM)	1	64 (≈ 254 µM)	16	0	128 (≈ 508 µM)	64 (≈ 254 µM)	0	128 (≈ 508 µM)	1	10.1 to 14.4	Ratio [30]: 1; MIC [10]: 128 µg/mL (≈ 508 µM); Ratio [19]: 1; MBC [22]: 128 µg/mL (≈ 508 µM); Ratio [24]: 1; zone of inhibition at 5000 µg/mL [25]: 0 mm; zone of inhibition at 5000 µg/mL [26]: 10 mm; MIC [27]: 64 µg/mL (≈ 254 µM)
COC(=O)c1c(CBr)nc(C)c2c1C(=O)C(Br)=C(Nc1ccc(Cl)cc1)C2=O	–	–	–	–	–	–	–	–	–	–	–	–	–	–	–	–	–	–	–	–	MBC [28]: 2 to 4 µg/mL (≈ 3.78 to 7.57 µM); MIC [29]: 2 to 4 µg/mL (≈ 3.78 to 7.57 µM)
NC1=C(Cl)C(=O)c2ccccc2C1=O	14	128 (≈ 617 µM)	15	21	16 (≈ 77.1 µM)	10	64 (≈ 308 µM)	64 (≈ 308 µM)	1	16 (≈ 77.1 µM)	1	64 (≈ 308 µM)	20	0	128 (≈ 617 µM)	64 (≈ 308 µM)	0	128 (≈ 617 µM)	1	10.1 to 14.4	Activity [31]: inactive; Activity [32]: inactive; Ratio [24]: 1; zone of inhibition at 5000 µg/mL [25]: 0 mm; zone of inhibition at 5000 µg/mL [26]: 12 mm; MIC [27]: 128 µg/mL (≈ 617 µM)
